Columns and labels:
[1] = biological target: T1, B1 bradykinin receptor (Homo sapiens, UniProt P46663); experiment: Binding affinity to human bradykinin B1 receptor
T1 sequence (P46663 whole entry): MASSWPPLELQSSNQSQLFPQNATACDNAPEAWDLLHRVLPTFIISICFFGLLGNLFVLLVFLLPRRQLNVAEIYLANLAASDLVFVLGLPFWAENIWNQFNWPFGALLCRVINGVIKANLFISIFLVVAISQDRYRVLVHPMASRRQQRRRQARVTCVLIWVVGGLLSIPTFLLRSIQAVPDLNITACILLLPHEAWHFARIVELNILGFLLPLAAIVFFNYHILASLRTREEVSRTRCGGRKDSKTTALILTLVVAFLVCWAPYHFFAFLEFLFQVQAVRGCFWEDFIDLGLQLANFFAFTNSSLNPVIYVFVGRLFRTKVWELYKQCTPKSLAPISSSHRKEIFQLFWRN

[2] = biological target: T2, B2 bradykinin receptor (Homo sapiens, UniProt P30411); experiment: Antagonist potency at human bradykinin B2 receptor assessed as effect on inositol monophosphate accumulation in CHOdhfr- cells; assay type: functional, cell-based; conditions: read-out: pA2 (converted)
T2 sequence (P30411 whole entry): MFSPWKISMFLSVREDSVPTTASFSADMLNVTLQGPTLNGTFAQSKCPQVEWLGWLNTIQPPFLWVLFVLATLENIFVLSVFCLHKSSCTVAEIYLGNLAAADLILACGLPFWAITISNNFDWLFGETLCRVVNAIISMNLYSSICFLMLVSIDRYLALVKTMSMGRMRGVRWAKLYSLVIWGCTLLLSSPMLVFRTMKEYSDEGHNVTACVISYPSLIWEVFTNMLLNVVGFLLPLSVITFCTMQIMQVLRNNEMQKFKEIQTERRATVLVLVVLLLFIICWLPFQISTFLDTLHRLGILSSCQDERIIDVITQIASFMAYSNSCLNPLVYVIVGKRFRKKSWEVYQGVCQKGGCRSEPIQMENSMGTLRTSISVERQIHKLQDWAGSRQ
How it was run: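 pA2 derived from antagonism of bradykinin-stimulated inositol monophosphate accumulation in CHOdhfr- cells stably transfected with the human B2 receptor.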

[3] = biological target: T3, B2 bradykinin receptor (Cavia porcellus) (UniProt O70526); experiment: Effect on BK-induced hypotension in Dunkin Hartley guinea pig at 100 nmol/kg, it; assay type: functional
T3 sequence (whole entry): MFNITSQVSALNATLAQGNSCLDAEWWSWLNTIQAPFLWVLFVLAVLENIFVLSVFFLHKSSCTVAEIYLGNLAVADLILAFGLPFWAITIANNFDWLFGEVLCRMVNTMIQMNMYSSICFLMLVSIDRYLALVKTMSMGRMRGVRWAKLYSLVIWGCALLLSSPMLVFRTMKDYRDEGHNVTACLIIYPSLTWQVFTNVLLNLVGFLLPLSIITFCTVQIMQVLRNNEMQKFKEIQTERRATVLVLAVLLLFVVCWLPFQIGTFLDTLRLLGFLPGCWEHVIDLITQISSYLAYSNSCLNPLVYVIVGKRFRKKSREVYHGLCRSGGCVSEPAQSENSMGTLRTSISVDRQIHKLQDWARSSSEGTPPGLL
How it was run: (§1)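 Compound was given intratracheally to anaesthetized guinea pigs. Five min later, BK (10 nmol/kg iv) challenge was given and repeated every 30 min for 210 min. Blood pressure was monitored. Result is Σ%: residual BK response as % of basal, normalized to control at each observation time (5–210 min), expressed as % of theoretical maximum.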

[4] = biological target: T2, B2 bradykinin receptor; experiment: Displacement of [3H]BK from human bradykinin B2 receptor transfected in CHO cells; assay type: cell-based
How it was run: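 pKi from inhibition of specific [3H]-BK binding to membrane preparations of CHO cells stably transfected with the human B2 receptor.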

[5] = biological target: T3, B2 bradykinin receptor (Cavia porcellus); experiment: Inhibition of BK-induced bronchoconstriction in Dunkin Hartley guinea pig at 100 nmol/kg, it; assay type: functional; design: scale not given: the % may be the effect or the level left
How it was run: as §1, with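 “Pulmonary insufflation” for “Blood”, “5–210 min” for “each observation”, “points,” for “(5–210 min),”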

[6] = biological target: T4, B2 bradykinin receptor (Cavia porcellus, UniProt O70526); experiment: Antagonist potency on BK-induced contraction of guinea pig ileum longitudinal smooth muscle; assay type: functional, tissue-based; conditions: read-out: pA2 (converted)
T4 sequence (O70526 whole entry): T3 sequence (whole entry)

[7] = biological target: T3, B2 bradykinin receptor (Cavia porcellus); experiment: Effect on BK-induced hypotension in Dunkin Hartley guinea pig at 300 nmol/kg, it; assay type: functional; how it was run: as §1
[8] = biological target: T3, B2 bradykinin receptor (Cavia porcellus); experiment: Inhibition of BK-induced bronchoconstriction in Dunkin Hartley guinea pig at 300 nmol/kg, it; assay type: functional; design: scale not given: the % may be the effect or the level left
How it was run: as §1, with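 “Pulmonary insufflation” for “Blood”, “5–210 min” for “each observation”, “points,” for “(5–210 min),”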

| Structure (SMILES) | Ki [1] [nM] | Kb [2] [nM] | Activity [3] [%] | Ki [4] [nM] | Activity [5] [%] | Kb [6] [nM] | Activity [7] [%] | Activity [8] [%] |
| --- | --- | --- | --- | --- | --- | --- | --- | --- |
| Cc1cc(C)c2cccc(OCc3c(Cl)ccc(S(=O)(=O)NC4(C(=O)N5CCN(C(=O)C[C@@H](N)CCCN)CC5)CCCC4)c3Cl)c2n1 | > 10000 | 0.501 | 100 | 0.631 | 46 |  |  |  |
| Cc1cc(C)c2cccc(OCc3c(Cl)ccc(S(=O)(=O)NC4(C(=O)N5CCN(C(=O)[C@H](CCC[N+](C)(C)C)[N+](C)(C)C)CC5)CCCC4)c3Cl)c2n1 | > 10000 | 2.51 |  | 0.2 |  |  |  |  |
| Cc1cc(C)c2cccc(OCc3c(Cl)ccc(S(=O)(=O)NC4(C(=O)N5CCN(C(=O)C[C@@H](N)CCCNC(=N)N)CC5)CCCC4)c3Cl)c2n1 | > 10000 | 0.794 | 100 |  | 78 |  |  |  |
| Cc1cc(C)c2cccc(OCc3c(Cl)ccc(S(=O)(=O)NC(C)(C)C(=O)N4CCN(C(=O)[C@@H](N)CCCCN(C)C)CC4)c3Cl)c2n1 | > 10000 |  |  |  |  | 0.2 | 69 | 37 |
| Cc1cc(C)c2cccc(OCc3c(Cl)ccc(S(=O)(=O)NC4(C(=O)N5CCN(C(=O)CCC[N+](C)(C)C)CC5)CCCC4)c3Cl)c2n1 | > 10000 | 2 | 83 |  | 65 |  |  |  |
| Cc1cc(C)c2cccc(OCc3c(Cl)ccc(S(=O)(=O)NC4(C(=O)N5CCN(C(=O)CCCC[N+](C)(C)C)CC5)CCCC4)c3Cl)c2n1 | > 10000 | 1.58 |  | 0.251 |  |  |  |  |
| Cc1cc(C)c2cccc(OCc3c(Cl)ccc(S(=O)(=O)NC(C)(C)C(=O)N4CCN(C(=O)[C@@H](N)CCCN(C)C)CC4)c3Cl)c2n1 | > 10000 |  |  |  |  | 0.1 | 79 | 39 |
| Cc1cc(C)c2cccc(OCc3c(Cl)ccc(S(=O)(=O)NC4(C(=O)N5CCN(C(=O)CCCCC[N+](C)(C)C)CC5)CCCC4)c3Cl)c2n1 | > 10000 | 5.01 |  |  |  |  |  |  |
| Cc1cc(C)c2cccc(OCc3c(Cl)ccc(S(=O)(=O)NC4(C(=O)N5CCN(C(=N)NCCC[N+](C)(C)C)CC5)CCCC4)c3Cl)c2n1 | > 10000 | 1.58 |  | 0.398 |  |  | 87 | 17 |
| Cc1cc(C)c2cccc(OCc3c(Cl)ccc(S(=O)(=O)NC4(C(=O)N5CCN(C(=O)[C@@H](N)CCCC[N+](C)(C)C)CC5)CCCC4)c3Cl)c2n1 | > 10000 | 1.26 | 94 |  | 35 |  |  |  |
| Cc1cc(C)c2cccc(OCc3c(Cl)ccc(S(=O)(=O)NC4(C(=O)N5CCN(C(=O)C[C@@H](N)CCC[N+](C)(C)C)CC5)CCCC4)c3Cl)c2n1 | > 10000 | 1.58 | 96 | 0.2 | 57 |  |  |  |
| Cc1cc(C)c2cccc(OCc3c(Cl)ccc(S(=O)(=O)NC4(C(=O)N5CCN(C(=O)[C@@H](N)CCC[N+](C)(C)C)CC5)CCSCC4)c3Cl)c2n1 | > 10000 | 0.158 | 89 | 0.0501 | 59 |  |  |  |
| Cc1cc(C)c2cccc(OCc3c(Cl)ccc(S(=O)(=O)NC4(C(=O)N5CCN(C(=O)[C@@H](N)CCC[N+](C)(C)C)CC5)CCCC4)c3Cl)c2n1 | > 10000 | 0.501 | 100 | 0.0501 | 24 |  |  |  |
| Cc1cc(C)c2cccc(OCc3c(Cl)ccc(S(=O)(=O)NC4(C(=O)N5CCN(C(=O)[C@H](CCCC[N+](C)(C)C)[N+](C)(C)C)CC5)CCCC4)c3Cl)c2n1 | > 10000 | 6.31 |  | 0.2 |  |  |  |  |
| Cc1cc(C)c2cccc(OCc3c(Cl)ccc(S(=O)(=O)NC4(C(=O)N5CCN(C(=O)[C@@H](N)CCC[N+](C)(C)C)CC5)CCN(C)CC4)c3Cl)c2n1 | > 10000 | 0.251 | 86 | 0.0794 | 40 |  |  |  |
